In brackets after ≈: the same amount, converted by molar mass. Activity calls are given as the source filed them. The rule behind the calls is not given here.
Experiments:
Staphylococcus aureus [1] = assay: Antibacterial activity against Staphylococcus aureus ATCC 13709 after 24 hrs by microdilution method; type: functional; conditions: ATCC 13709, 24 h
Procedure, shortened: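 Broth microdilution MIC per CLSI M7-A7 against S. aureus ATCC 13709.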

Bone = assay: Binding affinity to bone assessed as drug level bound to cattle bone meal powder by fluorescence assay; type: tissue-based; parameters: concentration or dose not given beside the values; conditions: Bos taurus; Bone element
Procedure, shortened: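 Drug or prodrug was suspended with bone meal powder in PBS and held 1 h at 37 °C to bind, then centrifuged. The pellet was washed three times with PBS, and all supernatants were read by fluorescence (ex/em 280/465 nm). Bound fraction was taken as […] prodrug relative to total input.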

[2] = Stability in phosphate buffer saline assessed as amount of parent drug released from cattle bone meal powder over 24 hrs; type: ADME
Procedure, shortened: (§1)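 Washed bone-powder-bound prodrug was resuspended in PBS or 50% (v/v in PBS) human or rat serum and kept 24 h at 37 °C. The supernatant was extracted with 5 volumes of methanol, centrifuged, dried, redissolved in PBS and read by fluorescence. Release was derived from the difference between bound prodrug and regenerated drug. Identity was checked by CLSI MIC.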

Serum [3] = assay: Stability in 50% rat serum assessed as amount of parent drug released from cattle bone meal powder over 24 hrs; type: ADME, cell-free; procedure, shortened: as §1
Serum [4] = assay: Stability in 50% human serum assessed as amount of parent drug released from cattle bone meal powder over 24 hrs; type: ADME, cell-free; procedure, shortened: as §1
Staphylococcus aureus [5] = assay: Protective effect against Staphylococcus aureus ATCC 13709-induced bone infection in CD rat at 10 mg/kg, iv administered as single dose 2 days before bacterial challenge; type: functional, organism-based; parameters: dose 10 mg/kg
Procedure, shortened: (§2)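 Female CD rats (57–70 days, n = 5/group) received a single IV bolus in 0.9% saline before infection. Under isoflurane, tibiae were injected with 0.05 ml 5% sodium morrhuate, then S. aureus ATCC 13709 (ca. 5 × 10⁵ CFU/rat). At 24 h, tibiae were milled and cultured quantitatively. Read-out was log CFU/g bone (mean, SD; detection limit 2 log), compared by Dunnett or Kruskal–Wallis.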

Staphylococcus aureus [6] = assay: Protective effect against Staphylococcus aureus ATCC 13709-induced bone infection in CD rat at 10 mg/kg, iv administered as single dose 24 hrs after bacterial challenge; type: functional, organism-based; parameters: dose 10 mg/kg
Staphylococcus aureus [7] = assay: Protective effect against Staphylococcus aureus ATCC 13709-induced bone infection in CD rat at 10 mg/kg, iv administered as single dose
Staphylococcus aureus [8] = assay: Protective effect against Staphylococcus aureus ATCC 13709-induced bone infection in CD rat at 15.8 mg/kg, iv administered as single dose 2 days before bacterial challenge; type: functional, organism-based; parameters: dose 15.8 mg/kg; procedure, shortened: as §2
Staphylococcus aureus [9] = assay: Protective effect against Staphylococcus aureus ATCC 13709-induced bone infection in CD rat at 17.3 mg/kg, iv administered as single dose 2 days before bacterial challenge; type: functional, organism-based; parameters: dose 17.3 mg/kg; procedure, shortened: as §2

SMILES: COc1c(N2C[C@@H]3CCCN[C@@H]3C2)c(F)cc2c(=O)c(C(=O)SCC(=O)NC(P(=O)(O)O)P(=O)(O)O)cn(C3CC3)c12
- MIC (Staphylococcus aureus [1]): > 4 µg/mL
- Activity (Bone): 99%
- Activity [2]: 0.3%
- Activity (Serum [3]): 0.4%
- Activity (Serum [4]): 0.5%

SMILES: COc1c(N2C[C@@H]3CCCN[C@@H]3C2)c(F)cc2c(=O)c(C(=O)OCCCC(P(=O)(O)O)P(=O)(O)O)cn(C3CC3)c12
- MIC (Staphylococcus aureus [1]): > 4 µg/mL
- Activity (Bone): 93.8%

SMILES: COc1c(N2C[C@@H]3CCCN[C@@H]3C2)c(F)cc2c(=O)c(C(=O)O)cn(C3CC3)c12 [MOXIFLOXACIN]
- MIC (Staphylococcus aureus [1]): 0.03 µg/mL (≈ 0.0747 µM)
- Activity (Staphylococcus aureus [5]): inactive
- Activity (Staphylococcus aureus [6]): inactive
- Activity (Staphylococcus aureus [7]): inactive

SMILES: COc1c(N2CCNC(C)C2)c(F)cc2c(=O)c(C(=O)SCCCC(P(=O)(O)O)P(=O)(O)O)cn(C3CC3)c12 (centres undefined)
- MIC (Staphylococcus aureus [1]): > 4 µg/mL
- Activity (Bone): 98.7%
- Activity [2]: 0.1%
- Activity (Serum [3]): 0.1%
- Activity (Serum [4]): 0.1%

SMILES: COc1c(N2CCNC(C)C2)c(F)cc2c(=O)c(C(=O)O)cn(C3CC3)c12 (centres undefined) [GATIFLOXACIN]
- MIC (Staphylococcus aureus [1]): 0.06 µg/mL (≈ 0.16 µM)
- Activity (Staphylococcus aureus [5]): inactive
- Activity (Staphylococcus aureus [7]): inactive

SMILES: COc1c(N2C[C@@H]3CCCN[C@@H]3C2)c(F)cc2c(=O)c(C(=O)OCC(=O)Nc3ccc(CC(P(=O)(O)O)P(=O)(O)O)cc3)cn(C3CC3)c12
- MIC (Staphylococcus aureus [1]): > 4 µg/mL
- Activity (Bone): 97.2%
- Activity [2]: 0.6%
- Activity (Serum [3]): 1.3%
- Activity (Serum [4]): 1.2%

SMILES: COc1c(N2C[C@@H]3CCCN[C@@H]3C2)c(F)cc2c(=O)c(C(=O)OCC(=O)N(C)C(P(=O)(O)O)P(=O)(O)O)cn(C3CC3)c12
- MIC (Staphylococcus aureus [1]): > 4 µg/mL
- Activity (Bone): 97.3%
- Activity [2]: 0.3%
- Activity (Serum [3]): 0.7%
- Activity (Serum [4]): 0.8%

SMILES: COc1c(N2CCNC(C)C2)c(F)cc2c(=O)c(C(=O)OCC(=O)N(C)C(P(=O)(O)O)P(=O)(O)O)cn(C3CC3)c12 (centres undefined)
- MIC (Staphylococcus aureus [1]): > 4 µg/mL
- Activity (Bone): 90.4%
- Activity [2]: 1.1%
- Activity (Serum [3]): 0.9%
- Activity (Serum [4]): 0.6%

SMILES: COc1c(N2C[C@@H]3CCCN[C@@H]3C2)c(F)cc2c(=O)c(C(=O)OCC(=O)NC(P(=O)(O)O)P(=O)(O)O)cn(C3CC3)c12
- MIC (Staphylococcus aureus [1]): > 4 µg/mL
- Activity (Bone): 98.7%
- Activity [2]: 1.2%
- Activity (Serum [3]): 1.4%
- Activity (Serum [4]): 1.4%
- Activity (Staphylococcus aureus [8]): Active

SMILES: COc1c(N2C[C@@H]3CCCN[C@@H]3C2)c(F)cc2c(=O)c(C(=O)OCCCCC(P(=O)(O)O)P(=O)(O)O)cn(C3CC3)c12
- MIC (Staphylococcus aureus [1]): > 4 µg/mL
- Activity (Bone): 92.7%
- Activity [2]: 0.01%

SMILES: COc1c(N2CCNC(C)C2)c(F)cc2c(=O)c(C(=O)Oc3ccc(C(P(=O)(O)O)P(=O)(O)O)cc3)cn(C3CC3)c12 (centres undefined)
- MIC (Staphylococcus aureus [1]): > 4 µg/mL
- Activity (Bone): 79.2%
- Activity [2]: 0.2%
- Activity (Serum [3]): 0.1%
- Activity (Serum [4]): 0.1%

SMILES: COc1c(N2C[C@@H]3CCCN[C@@H]3C2)c(F)cc2c(=O)c(C(=O)SCCCC(P(=O)(O)O)P(=O)(O)O)cn(C3CC3)c12
- MIC (Staphylococcus aureus [1]): > 4 µg/mL
- Activity (Bone): 99.9%
- Activity [2]: 0.04%
- Activity (Serum [3]): 0.1%
- Activity (Serum [4]): 0.1%

SMILES: COc1c(N2CCNC(C)C2)c(F)cc2c(=O)c(C(=O)OCC(=O)NC(P(=O)(O)O)P(=O)(O)O)cn(C3CC3)c12 (centres undefined)
- MIC (Staphylococcus aureus [1]): > 4 µg/mL
- Activity (Bone): 91%
- Activity [2]: 2.7%
- Activity (Serum [3]): 1.3%
- Activity (Serum [4]): 1.6%
- Activity (Staphylococcus aureus [9]): Active

SMILES: COc1c(N2CCNC(C)C2)c(F)cc2c(=O)c(C(=O)OCC(=O)NCCCC[C@@H](NC(=O)COC(=O)c3cn(C4CC4)c4c(OC)c(N5CCNC(C)C5)c(F)cc4c3=O)C(=O)NC(P(=O)(O)O)P(=O)(O)O)cn(C3CC3)c12 (some centres undefined)
- MIC (Staphylococcus aureus [1]): > 4 µg/mL
- Activity (Bone): 92.8%
- Activity [2]: 0.2%
- Activity (Serum [3]): 0.4%
- Activity (Serum [4]): 0.4%

SMILES: COc1c(N2CCNC(C)C2)c(F)cc2c(=O)c(C(=O)OCC(=O)Nc3ccc(CC(P(=O)(O)O)P(=O)(O)O)cc3)cn(C3CC3)c12 (centres undefined)
- MIC (Staphylococcus aureus [1]): > 4 µg/mL
- Activity (Bone): 88.9%
- Activity [2]: 0.5%
- Activity (Serum [3]): 0.6%
- Activity (Serum [4]): 0.7%

— ChEMBL document CHEMBL1142457, “Bisphosphonated fluoroquinolone esters as osteotropic prodrugs for the prevention of osteomyelitis” (Bioorg Med Chem, 2008)
